# Calls of active or inactive are those of the source. The calls are words filed in the database; no cut-off is given here.
# Experiments:
# Fibroblast = experiment: Antiproliferative activity against human Fibroblast assessed as reduction in cell growth at high concentration incubated for 48 hrs by crystal violet staining based analysis relative to control; type: functional; set-up: scale not given: the % may be the effect or the level left
# Summary of the method: (§1)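 PDAC lines and normal fibroblasts in DMEM-Glutamax, 10% FBS, 50 μg/ml gentamicin, 37 °C, 5% CO2. Seeded 5×10^3 cells/well for PDAC lines and 8×10^3 cells/well for fibroblasts. After 24 h, treated 48 h with 1–100 μM from 100 mM DMSO stocks. Crystal Violet read at A595, normalized to untreated cells. Mean ± SD (n = 4).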
# [1] = biological target: Glyceraldehyde-3-phosphate dehydrogenase (Homo sapiens) (UniProt P04406); experiment: Binding affinity to human recombinant his tagged GAPDH expressed in Escherichia coli assessed as pseudo first order reaction at 2 mM at pH 7 in presence of beta mercaptoethanol measured for 1 hr by HPLC method
# Chain of Glyceraldehyde-3-phosphate dehydrogenase (Homo sapiens) (P04406 2-335 limits assumed): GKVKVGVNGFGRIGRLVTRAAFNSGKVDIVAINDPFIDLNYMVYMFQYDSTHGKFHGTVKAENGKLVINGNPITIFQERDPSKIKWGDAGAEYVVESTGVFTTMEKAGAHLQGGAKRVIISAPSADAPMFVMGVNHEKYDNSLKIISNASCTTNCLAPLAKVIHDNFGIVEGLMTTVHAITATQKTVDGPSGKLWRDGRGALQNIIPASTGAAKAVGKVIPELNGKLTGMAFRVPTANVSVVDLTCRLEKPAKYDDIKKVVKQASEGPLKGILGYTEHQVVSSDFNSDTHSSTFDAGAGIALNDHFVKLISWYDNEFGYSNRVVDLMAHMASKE
# [2] = Antiproliferative activity in human PaCa-3 cells measured after 48 hrs by Crystal violet staining based analysis; type: functional, cell-based; conditions: Paca3, 48 h
# Summary of the method: (§2)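 IC50 from Crystal Violet growth curves. Cells in DMEM-Glutamax with 10% FBS, seeded, then exposed after 24 h to 1–100 μM for 48 h. A595 normalized to untreated cells. Three independent experiments.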
# PANC-1 [3] = experiment: Antiproliferative activity in human PANC-1 cells measured after 48 hrs by Crystal violet staining based analysis; type: functional, cell-based; conditions: PANC-1, 48 h; summary of the method: as §2
# [4] = biological target: Glyceraldehyde-3-phosphate dehydrogenase (Homo sapiens) (UniProt P04406); experiment: Covalent inhibition of human recombinant his tagged GAPDH expressed in Escherichia coli at 50 uM measured after 30 mins by spectrophotometric analysis relative to control
# Summary of the method: (§3)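 His-tagged hGAPDH from E. coli, 2 μM, preincubated at 25 °C with 10, 50 or 100 μM inhibitor for 30 min or 3 h in 10 mM TEA, 5 mM EDTA, 10 mM arsenate, pH 7.6. Residual activity of aliquots (enzyme 30–50 nM) measured with 1.5 mM NAD+, 100 μM DL-GAP, NADH at 340 nm, 25 °C. Relative to untreated enzyme; independent duplicates, mean ± SD.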
# MIA PaCa-2 [5] = experiment: Antiproliferative activity against human MIA PaCa-2 cells assessed as reduction in cell growth at 1 to 100 uM incubated for 48 hrs by crystal violet staining based analysis; type: functional; conditions: dose 1-100 µM; summary of the method: as §1
# [6] = Antiproliferative activity in human PaCa-3 cells habouring wild type p53 assessed as decrease in cell growth at 5 uM measured after 48 hrs by Crystal violet staining based analysis relative to control; type: functional; set-up: scale not given: the % may be the effect or the level left
# Summary of the method: (§4)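 PaCa-3 (wt p53) and mutant-p53 PDAC lines exposed 48 h to 5 or 10 μM. Growth by Crystal Violet staining, each line normalized to its own untreated control. Mean ± SD, n = 4.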
# MIA PaCa-2 [7] = experiment: Antiproliferative activity in human MIA PaCa-2 cells measured after 48 hrs by Crystal violet staining based analysis; type: functional, cell-based; conditions: MIA PaCa-2, 48 h; summary of the method: as §2
# PANC-1 [8] = experiment: Antiproliferative activity in human PANC-1 cells habouring p53 mutant/R273H assessed as decrease in cell growth at 10 uM measured after 48 hrs by Crystal violet staining based analysis; type: functional; summary of the method: as §4
# PaCa-3 = experiment: Antiproliferative activity against human PaCa-3 cells assessed as reduction in cell growth at 1 to 100 uM incubated for 48 hrs by crystal violet staining based analysis; type: functional; conditions: dose 1-100 µM; summary of the method: as §1
# [9] = biological target: Glyceraldehyde-3-phosphate dehydrogenase (Homo sapiens) (UniProt P04406); experiment: Binding affinity to human recombinant his tagged GAPDH expressed in Escherichia coli assessed as time constant at 200 uM measured after 1 min by spectrophotometric analysis
# Summary of the method: (§5)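 Racker band loss. 100 μM His-tagged hGAPDH (expressed in E. coli) with 200 μM inhibitor in 10 mM TEA, 5 mM EDTA, 10 mM KH2PO4, pH 7.6. Absorbance at 340 nm followed until reaction completion; traces fitted to a kinetic equation.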
# [10] = biological target: Glyceraldehyde-3-phosphate dehydrogenase (Homo sapiens) (UniProt P04406); experiment: Binding affinity to human recombinant his tagged GAPDH expressed in Escherichia coli assessed elimination of racker band measured within 1 min by spectrophotometric analysis; summary of the method: as §5
# [11] = biological target: Glyceraldehyde-3-phosphate dehydrogenase (Homo sapiens) (UniProt P04406); experiment: Inhibition of human recombinant his tagged GAPDH expressed in Escherichia coli at 10 uM incubated for 48 hrs relative to control
# Summary of the method: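 Recombinant hGAPDH, 2 μM, with 10 μM inhibitor for 48 h at 37 °C in TEA/EDTA buffer, pH 7.6. Residual activity measured by the arsenate/NAD+/GAP assay, NADH at 340 nm, 25 °C. Expressed versus untreated enzyme; independent duplicates, mean ± SD.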
# [12] = biological target: Glyceraldehyde-3-phosphate dehydrogenase (Homo sapiens) (UniProt P04406); experiment: Inhibition of recombinant his tagged-GAPDH in human PANC-1 cells expressed in Escherichia coli at 100 uM relative to control
# [13] = Antiproliferative activity in human PaCa-44 cells measured after 48 hrs by Crystal violet staining based analysis; type: functional, cell-based; conditions: PaCa-44, 48 h; summary of the method: as §2
# PaCa-44 [14] = experiment: Antiproliferative activity in human PaCa-44 cells habouring p53 mutant/C176S assessed as decrease in cell growth at 10 uM measured after 48 hrs by Crystal violet staining based analysis; type: functional; summary of the method: as §4
# [15] = biological target: Glyceraldehyde-3-phosphate dehydrogenase (Homo sapiens) (UniProt P04406); experiment: Inhibition of recombinant his tagged-GAPDH in human PaCa-3 cells expressed in Escherichia coli at 100 uM relative to control
# [16] = biological target: Glyceraldehyde-3-phosphate dehydrogenase (Homo sapiens) (UniProt P04406); experiment: Covalent inhibition of human recombinant his tagged GAPDH expressed in Escherichia coli at 100 uM measured after 3 hrs by spectrophotometric analysis relative to control; summary of the method: as §3
# PaCa-44 [17] = experiment: Antiproliferative activity against human PaCa-44 cells assessed as reduction in cell growth at 1 to 100 uM incubated for 48 hrs by crystal violet staining based analysis; type: functional; conditions: dose 1-100 µM; summary of the method: as §1
# [18] = biological target: Glyceraldehyde-3-phosphate dehydrogenase (Homo sapiens) (UniProt P04406); experiment: Inhibition of recombinant his tagged-GAPDH in human PaCa-44 cells expressed in Escherichia coli at 100 uM relative to control
# MIA PaCa-2 [19] = experiment: Antiproliferative activity in human MIA PaCa-2 cells habouring p53 mutant/R248W assessed as decrease in cell growth at 10 uM measured after 48 hrs by Crystal violet staining based analysis; type: functional; summary of the method: as §4
# [20] = biological target: Glyceraldehyde-3-phosphate dehydrogenase (Homo sapiens) (UniProt P04406); experiment: Covalent inhibition of human recombinant his tagged GAPDH expressed in Escherichia coli at 10 uM measured after 30 mins by spectrophotometric analysis relative to control; summary of the method: as §3
# PANC-1 [21] = experiment: Antiproliferative activity against human PANC-1 cells assessed as reduction in cell growth at 1 to 100 uM incubated for 48 hrs by crystal violet staining based analysis; type: functional; conditions: dose 1-100 µM; summary of the method: as §1
# [22] = biological target: Glyceraldehyde-3-phosphate dehydrogenase (Homo sapiens) (UniProt P04406); experiment: Binding affinity to human recombinant his tagged GAPDH expressed in Escherichia coli assessed as absolute rate constant at 2 mM at pH 7 in presence of beta mercaptoethanol measured for 1 hr by HPLC method
# [23] = biological target: Glyceraldehyde-3-phosphate dehydrogenase (Homo sapiens) (UniProt P04406); experiment: Binding affinity to human recombinant his tagged GAPDH expressed in Escherichia coli assessed elimination of racker band at measured after 30 hrs by spectrophotometric analysis; summary of the method: as §5
# [24] = biological target: Glyceraldehyde-3-phosphate dehydrogenase (Homo sapiens) (UniProt P04406); experiment: Binding affinity to human recombinant his tagged GAPDH expressed in Escherichia coli assessed as time constant at 200 uM measured after 30 hrs by spectrophotometric analysis; summary of the method: as §5
# [25] = biological target: Glyceraldehyde-3-phosphate dehydrogenase (Homo sapiens) (UniProt P04406); experiment: Covalent inhibition of human recombinant his tagged GAPDH expressed in Escherichia coli assessed as residual activity at 100 uM measured after 3 hrs by spectrophotometric analysis; summary of the method: as §3
# PaCa-44 [26] = experiment: Antiproliferative activity against human PaCa-44 cells assessed as reduction in cell growth at 100 uM incubated for 48 hrs by crystal violet staining based analysis; type: functional; summary of the method: as §1
structure (smiles),measurement,setting,value
BrC1=NOC2(CCCc3ccccc32)C1 (centres undefined),Activity,Fibroblast,20%
same,K,[1],5.25 10^-6/s
same,IC50,[2],4.69 µM
same,IC50,PANC-1 [3],21.7 µM
same,inhibition,[4],100%
same,Activity,MIA PaCa-2 [5],Active
same,Activity,[6],42%
same,IC50,MIA PaCa-2 [7],15.2 µM
same,Activity,PANC-1 [8],Active
same,Activity,PaCa-3,Active
same,K,[9],0.2 min
same,inhibition,[10],Active
same,inhibition,[11],100%
same,inhibition,[12],100%
same,IC50,[13],16.2 µM
same,Activity,PaCa-44 [14],Active
same,inhibition,[15],100%
same,inhibition,[16],40%
same,Activity,PaCa-44 [17],Active
same,inhibition,[18],100%
same,Activity,MIA PaCa-2 [19],Active
same,inhibition,[20],100%
same,Activity,PANC-1 [21],Active
same,K,[22],8.75 10^-6/M/s
C=CC(=O)N1CCC[C@@H](n2nc(-c3ccc(Oc4ccccc4)cc3)c3c(N)ncnc32)C1,K,[22],10.4 10^-4/M/s
BrC1=NOC(c2ccccc2)C1 (centres undefined),K,[1],6.62 10^-5/s
same,inhibition,[16],40%
same,inhibition,[23],inactive
same,K,[24],908 min
same,K,[22],1.1 10^-4/M/s
NS(=O)(=O)c1ccc(C2CC(Br)=NO2)cc1 (centres undefined),inhibition,[25],inactive
BrC1=NOC(c2cccs2)C1 (centres undefined),inhibition,[25],inactive
O=C(O)c1ccc(C2CC(Br)=NO2)s1 (centres undefined),inhibition,[16],20%
O=C(O)c1ccc2c(c1)CCCC21CC(Br)=NO1 (centres undefined),K,[1],< 1 10^-8/s
same,inhibition,[4],100%
same,Activity,PaCa-44 [26],Active
same,inhibition,[11],40%
same,inhibition,[12],30%
same,inhibition,[16],40%
same,K,[22],< 1 10^-8/M/s
Oc1ccc(C2CC(Br)=NO2)cc1 (centres undefined),inhibition,[16],40%
CC(C)[C@H]1CC[C@@]2(CO2)[C@H]2C(=O)OCC(C(=O)O)=C[C@H]12,K,[9],0.701 min
O=C(O)c1cccc(C2CC(Br)=NO2)c1 (centres undefined),inhibition,[16],20%
O=C(O)c1ccc(C2CC(Br)=NO2)cc1 (centres undefined),K,[1],1.11 10^-6/s
same,inhibition,[16],40%
same,K,[22],1.84 10^-6/M/s
O=C(O)c1ccccc1C1CC(Br)=NO1 (centres undefined),inhibition,[25],inactive
BrC1=NOC(c2ccc(-c3nnn[nH]3)cc2)C1 (centres undefined),inhibition,[25],inactive
O=S(=O)(O)c1ccc(C2CC(Br)=NO2)cc1 (centres undefined),inhibition,[16],20%
